Bioassay records: PubChem BioAssay, several laboratories
A selection: hits, their analogues and other compounds. The true share with any hit is near 2.6%.
MC4R barr agon – activates human MC4R beta-arrestin recruitment | U2OS MC4R beta-arrestin complementation, luminescence; percent of melanotan II response, DMSO zero | activation, % at 8.9 µM | P32245 | 360,000 compounds, 0.98% hits | AID 540308;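 active = activation above a per-plate cutoff, the mean activation of sample wells on that plate plus 3 SD, cut at about 8% in these data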
Target sequence (P32245 whole entry, looked up): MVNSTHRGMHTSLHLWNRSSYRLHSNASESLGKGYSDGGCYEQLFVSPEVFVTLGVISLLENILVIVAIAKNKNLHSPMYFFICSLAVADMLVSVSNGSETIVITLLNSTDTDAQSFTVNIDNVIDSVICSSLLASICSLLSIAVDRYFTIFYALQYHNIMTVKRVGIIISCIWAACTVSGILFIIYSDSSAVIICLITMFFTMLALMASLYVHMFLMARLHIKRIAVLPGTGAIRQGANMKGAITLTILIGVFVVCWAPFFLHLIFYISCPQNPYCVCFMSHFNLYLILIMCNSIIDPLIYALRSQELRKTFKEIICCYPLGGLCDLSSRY
Exocytosis inh – lytic granule exocytosis inhibition; 360,000 compounds, 0.66% hits; TALL-104 LAMP-1 surface exposure, flow cytometry; cells stimulated with thapsigargin and PMA; AID 651702; inhibition, % at 10 µM;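 active = inhibition above about 55%, limit read from the data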
ABCB6 inh MLPCN – inhibitors of human ABC transporter ABCB6; fluorescence ratio to DMSO, % at 10 µM; K562-ABCB6 porphyrin accumulation, flow cytometry, 1 h; hits give low values; AID 602162; 360,000 compounds, 0.19% hits; Q9NP58;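 active = fluorescence ratio to DMSO below 75%, the collection mean minus 3 SD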;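 note: signal is porphyrin accumulated inside mitochondria; lower ratio means ABCB6 inhibition with less porphyrin fluorescence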
Tb MetRS inh – Trypanosoma brucei MetRS inhibition; purified T. brucei MetRS, ATP depletion, Kinase-Glo luminescence; inhibition, % at 11.9 µM; 360,000 compounds, 0.4% hits; AID 624268;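 active = inhibition above a per-plate cutoff of the control wells' mean inhibition plus 3 SD, cut at about 5.5% in these data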
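Test system: purified T. brucei MetRS enzyme. Also added: ATP, methionine and E. coli bulk tRNA substrates. Compound: 11.9 µM single point. Schedule: 15 min enzyme-compound preincubation, 2 h reaction, 10 min detection, 25 °C. Signal: luciferase luminescence of residual ATP, Kinase-Glo. Evaluation: percent inhibition versus plate control medians. Controls: DMSO wells, low control.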
MC4R antagonist – antagonists of human melanocortin 4 receptor (MC4R) | MC4R-expressing cells, MTII-stimulated cAMP, LANCE TR-FRET | P32245 | inhibition, % at 6.5 µM | 360,000 compounds, 0.48% hits;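 active = inhibition above its plate's cutoff, the mean of tested wells on that plate plus 3 SD, cut at about 29% in these data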
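Assay system: U2OS cells stably expressing human melanocortin 4 receptor (MC4R) / Dosing: 6.5 µM / Timing: compound 30 min, challenge 1 h, detection 1 h / Measured by: Eu-cAMP/anti-cAMP TR-FRET, emission 671 nm / Replicates: singlicate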
iPSC survival up – hiPSC single-cell survival enhancement; AID 602274; survival enhancement, % at 20 µM; 360,000 compounds, 0.044% hits; ATPlite luminescence; 100% = ROCK inhibitor wells, 0% = DMSO; in the data active = survival enhancement above about 18%;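 note: cells exposed to compounds for 16 hours before the ATP read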
Granule exo CP1 – lytic granule exocytosis inhibition | inhibition, % at 10 µM | shares compounds with Exocytosis inh | AID 651954 | 1,500 compounds, 11% hits | TALL-104 cells, LAMP-1 externalization, flow cytometry; stimulated with PMA plus thapsigargin; in the data active = inhibition above about 60%
A number is an active result.

What do the screens show for `COc1ccc(OC)c(Nc2c3ccccc3nc3ccccc23)c1`?
MC4R barr agon: inactive; Exocytosis inh: 67; ABCB6 inh MLPCN: inactive; Tb MetRS inh: inactive; MC4R antagonist: inactive; iPSC survival up: inactive; Granule exo CP1: inactive

What do the screens show for `CCCCCOC(=O)Cn1c(=O)oc2ccccc21`?
MC4R barr agon: inactive; Exocytosis inh: inactive; ABCB6 inh MLPCN: inactive; Tb MetRS inh: inactive; MC4R antagonist: inactive; iPSC survival up: inactive

What do the screens show for `Cc1cc(N2CCN(c3ccccc3)CC2)nc2ccccc12`?
MC4R barr agon: inactive; Exocytosis inh: 89; ABCB6 inh MLPCN: inactive; Tb MetRS inh: inactive; MC4R antagonist: inactive; iPSC survival up: inactive; Granule exo CP1: inactive

What do the screens show for `FC(F)(F)c1cccc(NC(=S)N(CCCN2CCCC2)Cc2cccn2Cc2ccc(Cl)cc2)c1`?
MC4R barr agon: inactive; Exocytosis inh: 68; ABCB6 inh MLPCN: inactive; Tb MetRS inh: inactive; MC4R antagonist: inactive; iPSC survival up: inactive; Granule exo CP1: inactive

What do the screens show for `O=C(CSc1ccccc1)Nc1nccs1`?
MC4R barr agon: inactive; Exocytosis inh: inactive; ABCB6 inh MLPCN: inactive; Tb MetRS inh: inactive; MC4R antagonist: inactive; iPSC survival up: inactive

How did COCCn1c(=NC(=O)c2ccc3c(c2)OCCO3)sc2cc(S(N)(=O)=O)ccc21 do in these assays?
MC4R barr agon: inactive; Exocytosis inh: inactive; ABCB6 inh MLPCN: inactive; Tb MetRS inh: inactive; MC4R antagonist: inactive; iPSC survival up: inactive

What do the screens show for `O=C(NCc1ccco1)c1cc(S(=O)(=O)N2CCCC2)ccc1Cl`?
MC4R barr agon: inactive; Exocytosis inh: inactive; ABCB6 inh MLPCN: inactive; Tb MetRS inh: inactive; MC4R antagonist: inactive; iPSC survival up: inactive

How did CC(C)N1C(=O)C(=O)N(CC(=O)N(C)c2ccccc2)C1=O do in these assays?
MC4R barr agon: inactive; Exocytosis inh: inactive; ABCB6 inh MLPCN: inactive; Tb MetRS inh: inactive; MC4R antagonist: inactive; iPSC survival up: inactive

What do the screens show for `COc1cccc(-c2cnc3c(NC=O)cc(-c4cc(C)c(O)c(C)c4)cn23)c1`?
MC4R barr agon: inactive; Exocytosis inh: 63; ABCB6 inh MLPCN: inactive; Tb MetRS inh: inactive; MC4R antagonist: inactive; iPSC survival up: inactive; Granule exo CP1: inactive

Results for CCN(c1ccccc1)S(=O)(=O)c1ccc(OC)c(NC(=O)CNCCc2ccccc2)c1 ?
MC4R barr agon: inactive; Exocytosis inh: 85; ABCB6 inh MLPCN: inactive; Tb MetRS inh: inactive; MC4R antagonist: inactive; iPSC survival up: inactive; Granule exo CP1: inactive
